JMJD2C inh – blocks human GASC-1 demethylase activity. GST-JMJD2C(1-420) H3K9me3 demethylation, DELFIA europium. inhibition, % at 2.35 µM. 330,000 compounds, 0.069% hits;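 active = more than half of a compound's replicate wells show inhibition beyond 50%, single wells judged on their own value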;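 also: signal counts dimethyl H3K9 product captured on neutravidin plate; 0% = median of DMSO wells and 100% = 0.3 times that DMSO median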
Target sequence (Q9H3R0 1-420 limits assumed): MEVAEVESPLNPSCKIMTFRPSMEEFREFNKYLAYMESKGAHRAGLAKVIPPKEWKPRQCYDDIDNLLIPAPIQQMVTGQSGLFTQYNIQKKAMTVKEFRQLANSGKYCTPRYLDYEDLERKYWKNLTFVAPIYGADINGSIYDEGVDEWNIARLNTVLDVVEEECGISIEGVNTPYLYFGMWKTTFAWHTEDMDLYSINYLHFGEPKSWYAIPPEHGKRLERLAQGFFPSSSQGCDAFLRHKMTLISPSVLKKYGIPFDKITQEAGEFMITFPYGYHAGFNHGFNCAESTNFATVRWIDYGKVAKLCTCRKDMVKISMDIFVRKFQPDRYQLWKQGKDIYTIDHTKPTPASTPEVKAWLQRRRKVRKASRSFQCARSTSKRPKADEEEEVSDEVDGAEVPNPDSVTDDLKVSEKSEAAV
GRK2 inh – blocks RNA aptamer binding to human GRK2; P25098; bead flow cytometry, FAM-aptamer displacement from GRK2; inhibition of aptamer binding, % at 10 µM; 330,000 compounds, 0.59% hits; AID 488847;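 active = inhibition of aptamer binding above 40%, roughly 3 SD of noise, on plates passing a quality check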;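 also: median bead fluorescence of bound FAM aptamer so fluorescent compounds give negative values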
VLA-4 inh – inhibition in a human VLA-4 binding assay; P13612; VLA-4 expressing cells, ligand binding flow cytometry; inhibition, % (about 7 µM as worked out from the volumes in the protocol); 330,000 compounds, 0.2% hits; in the data active = inhibition above about 50%
Hep lipid drop – hepatic lipid droplet formation modulation; AML12 mouse hepatocytes, oleate lipid droplets, BODIPY imaging; inhibition, % at 6.5 µM; 240,000 compounds, 0.4% hits; AID 1656;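 active = lipid droplet intensity inhibited by at least 50%, with more than 500 cells counted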
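Material: mouse AML12 hepatocyte cell line, fixed after treatment; Timing: compound with oleate, overnight; Technique: high-content imaging of BODIPY-stained droplets and DAPI nuclei; Probe or stimulus: oleate, 100 µM final; Dosing: compound at 6.5 µM only.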
procasp7 counter – activates human procaspase-7, counter-screen for procaspase-3 activators. P55210. recombinant procaspase-7, Ac-DEVD-pNA absorbance 405 nm; D23A/D198A/D206A triple mutant, cannot self-cleave; scale: DMSO 0, 5 µM enzyme 100. activation, % at 8.5 µM. 330,000 compounds, 0.093% hits;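 active = percent activation above the screen-wide mean plus 3 SD, cut at about 25% in these data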
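System: Procaspase-7 triple mutant (PC-7 D3A); measure: % activation from two-timepoint absorbance difference, scaled to controls; times: 1 h compound preincubation, 2 h substrate cleavage, 25 °C; also added: Ac-DEVD-pNA substrate, 400 µM as added; measured by: Epi-absorbance of released pNA at 405 nm, two timepoints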
procasp3 activ – procaspase-3 (human) activation | recombinant procaspase-3 D3A, Ac-DEVD-pNA absorbance 405 nm | activation, % at 8.5 µM | 330,000 compounds, 0.11% hits | AID 463141;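 active = activation above the mean of all tested compounds plus 3 SD, cut at about 21% in these data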;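 also: 0% = DMSO alone and 100% = DMSO wells spiked with extra 5 µM PC-3 D3A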
Target sequence (P42574 whole entry D9A/D28A/D175A): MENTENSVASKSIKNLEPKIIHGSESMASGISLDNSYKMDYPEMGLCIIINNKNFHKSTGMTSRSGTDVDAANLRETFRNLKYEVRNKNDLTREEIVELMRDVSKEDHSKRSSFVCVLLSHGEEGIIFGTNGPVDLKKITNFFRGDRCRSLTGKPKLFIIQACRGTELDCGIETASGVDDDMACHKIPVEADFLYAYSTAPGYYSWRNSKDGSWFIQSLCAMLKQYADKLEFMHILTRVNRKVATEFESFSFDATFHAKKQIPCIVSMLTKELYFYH
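assay system = Procaspase-3 D3A mutant | signal = absorbance at 405 nm, 0 and 120 min | times = 1 h preincubation plus 2 h reaction at 25 °C | repeats = single replicate | read-out = % activation between DMSO and enzyme-spiked controls | medium = Zinc-free HEPES saline buffer with Triton X-100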
GRK2 inh confirm – human GRK2 inhibition confirmation, cherry pick 1; 2,000 compounds, 4% hits; shares compounds with GRK2 inh; bead-bound GRK2, FAM-aptamer displacement, flow cytometry; aptamer displacement, % at 10 µM; AID 504451;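 active = aptamer displacement above 40%, near three times the noise of non-fluorescent compounds, on plates passing quality checks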;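 also: negative values mostly reflect intrinsic compound fluorescence rather than true enhancement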
Aptamer quench – fluorescent aptamer quenching in GRK2 counter-screen dose response | shares compounds with GRK2 inh | Fluorescent RNA aptamer beads, flow cytometry; hits give high values | fluorescence change (kMESF span), kMESF (concentration not given with the values) | 110 tested, under 10 active;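 active = compounds whose bead fluorescence drops by more than 37 kMESF across the dose range, marking them as dye quenchers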
FAM quench CP1 – quenches fluorescent RNA aptamer, GRK2 hit artifact; shares compounds with GRK2 inh; Carboxyfluorescein RNA aptamer on beads, flow cytometry quenching; hits give low values; fluorescence response (% of DMSO), % at 10 µM; 2,000 tested, under 10 active;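 active = compounds that quench the bead-bound fluorescent RNA probe, cutting fluorescence to under half of the solvent control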;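 also: counterscreen run without GRK2 so only probe quenching by compound is measured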
GRK2 confirm 2 – human GRK2 inhibition confirmation, cherry pick 2 | 360 tested, under 10 active | AID 504782 | shares compounds with GRK2 inh | inhibition of aptamer binding, % at 10 µM | bead-bound GRK2, FAM-aptamer displacement, flow cytometry;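 active = inhibition of aptamer binding above 40%, about triple the noise seen with nonglowing compounds, on plates passing quality control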;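 also: negative values mostly come from compounds that fluoresce themselves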
FAM quench CP2 – counter-screen for GRK2 binding hits: quenchers of fluorescent RNA aptamer; fluorescence response vs DMSO, % at 10 µM; 360 tested, under 10 active; shares compounds with GRK2 inh; carboxyfluorescein RNA aptamer beads, flow cytometry quenching; hits give low values;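 active = response vs DMSO under 50%, meaning signal dropped by over half, treated as fluorescence quencher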;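 also: labelled aptamer on streptavidin beads without GRK2 as a quench counter-screen; 100% = bead fluorescence of DMSO wells and lower means quenching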
The depositor's hits bear a star. Shown are actives, neighbours in structure and some others; about 1.3% of the full set was active somewhere.

Screening Cc1ccc(C(=O)Nc2cccc(C(=O)NCc3ccccc3)c2)o1 returned JMJD2C inh -6, GRK2 inh 0, VLA-4 inh -1, procasp7 counter 7, procasp3 activ 4, GRK2 inh confirm -21 and FAM quench CP1 98.
For Cc1ccc(NC(=O)CCS(=O)(=O)c2ccc3c(c2)NC(=O)C(C)S3)cc1Cl (stereo unspecified) the results were JMJD2C inh -2, GRK2 inh 2, VLA-4 inh 8, Hep lipid drop 22, procasp7 counter 2, procasp3 activ 7, GRK2 confirm 2 -2 and FAM quench CP2 99.
`Cc1csc(NC(=O)C2CCCCN2S(=O)(=O)c2ccccc2)n1` (stereo unspecified) gave JMJD2C inh 9, GRK2 inh 95*, VLA-4 inh 8, Hep lipid drop 12, procasp7 counter -1, procasp3 activ 2, GRK2 inh confirm -2 and FAM quench CP1 102.
Screening COCCNC(=O)CCn1nc(-c2ccc(C)cc2)ccc1=O returned JMJD2C inh -2, GRK2 inh 0, VLA-4 inh 9, Hep lipid drop -1, procasp7 counter 0 and procasp3 activ 3.
`CC(c1nc2ccccc2c(=O)[nH]1)N1CCN(C)CC1` (stereo unspecified) gave GRK2 inh 0, VLA-4 inh -1, Hep lipid drop -12, procasp7 counter 12, procasp3 activ 8, GRK2 confirm 2 3 and FAM quench CP2 104.
CCCCn1c(N)c(N(CCOC)C(=O)c2cc(-c3ccc(OC)cc3)nc3ccccc23)c(=O)[nH]c1=O was read as JMJD2C inh 10, GRK2 inh 3, VLA-4 inh 0, procasp7 counter 2 and procasp3 activ -3.
`CCN1CCN(c2cc(C)c3cc(NC(=O)CCC(=O)Nc4ccc(OC)c(OC)c4)ccc3n2)CC1` gave JMJD2C inh 3, GRK2 inh 0, VLA-4 inh -8, Hep lipid drop -7, procasp7 counter 11 and procasp3 activ 2.
CN(CC(=O)Nc1ccc(F)cc1)C(=O)CN1C(=O)NC2(CCCc3ccccc32)C1=O (stereo unspecified) was read as JMJD2C inh 2, GRK2 inh 0, VLA-4 inh 1, Hep lipid drop 4, procasp7 counter 2 and procasp3 activ 6.
Screening NC(=O)C1CCN(C(=O)CN2CCc3ccccc32)CC1 returned JMJD2C inh -14, GRK2 inh 2, VLA-4 inh -10, Hep lipid drop -8, procasp7 counter -9 and procasp3 activ -4.
C=C(C)C(=O)Nc1cccc(C2=NOC3(C2)C[C@@H](C(N)=O)N(C(=O)c2cc([N+](=O)[O-])cc([N+](=O)[O-])c2)C3)c1 (stereo partly specified) was read as JMJD2C inh -2, GRK2 inh 79*, VLA-4 inh 29, Hep lipid drop 3, procasp7 counter 0, procasp3 activ 6, GRK2 inh confirm 57*, Aptamer quench 8.5 and FAM quench CP1 97.
Screening CCC(=O)c1c[nH]c(C(=O)N2CCOCC2)c1 returned JMJD2C inh -1, GRK2 inh 100*, VLA-4 inh 6, Hep lipid drop 18, procasp7 counter -3, procasp3 activ 11, GRK2 confirm 2 -2 and FAM quench CP2 104.
Cc1ccc(C(C)C)c(OCC(=O)OCC(=O)NC2CCS(=O)(=O)C2)c1 (stereo unspecified) was read as JMJD2C inh 2, GRK2 inh 3, VLA-4 inh -3, procasp7 counter 3 and procasp3 activ 1.
Screening CC1=NN(c2cccc(C(=O)O)c2)C(=O)/C1=C\C=C\c1ccco1 returned JMJD2C inh -6, GRK2 inh 83*, VLA-4 inh 2, Hep lipid drop -4, procasp7 counter -8, procasp3 activ -17, GRK2 inh confirm 60*, Aptamer quench 9.6 and FAM quench CP1 96.
Screening C=C(C)C(=O)Nc1cccc(C2=NOC3(C2)C[C@@H](C(N)=O)N(C(=O)CCCCC)C3)c1 (stereo partly specified) returned JMJD2C inh -17, GRK2 inh 98*, VLA-4 inh -3, procasp7 counter -1, procasp3 activ 3, GRK2 inh confirm 90*, Aptamer quench -0.2 and FAM quench CP1 99.
`CCOc1ccccc1NC(=O)CCNC(=O)c1ccc(Cl)cc1` gave GRK2 inh 4, VLA-4 inh -3, Hep lipid drop 45, procasp7 counter 0 and procasp3 activ 5.
`CC(=O)c1cccc(Nc2ccc(-c3ccccc3F)nn2)c1` gave JMJD2C inh 2, GRK2 inh 1, VLA-4 inh 5, Hep lipid drop -9, procasp7 counter 1, procasp3 activ 2, GRK2 inh confirm 0 and FAM quench CP1 102.
COCCCNCCOCCOc1ccc(C)cc1Br was read as JMJD2C inh -184, GRK2 inh 100*, VLA-4 inh 5, Hep lipid drop -20, procasp7 counter 4, procasp3 activ 3, GRK2 confirm 2 -10 and FAM quench CP2 101.
Nc1ccc2nn(-c3cccc4ccccc34)nc2c1 was read as JMJD2C inh -24, GRK2 inh 0, VLA-4 inh 0, procasp7 counter 5 and procasp3 activ 5.
Screening CCOc1ccccc1N1CCN(C(=O)c2ccc3nc(N)sc3c2)CC1 returned JMJD2C inh -4, GRK2 inh 0, VLA-4 inh 16, procasp7 counter 7 and procasp3 activ 11.
